Results: ChEMBL document CHEMBL1138488, “Synthesis and biological evaluation of 3,3-difluoropyridine-2,4(1H,3H)-dione and 3-deaza-3-fluorouracil base and nucleoside derivatives” (J Med Chem, 2009)
Calls of active or inactive are those of the source. No cut-off for these calls is given here.

Assays:
Human respirovirus 3 = assay: Antiviral activity against Parainfluenza virus type 3 infected in african green monkey Vero cells assessed as inhibition of virus-induced cytopathic effect at <=100 uM; type: functional, organism-based
Summary of the method: (§1)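 Confluent cell monolayers were inoculated with 100 CCID₅₀ of virus, and virus was adsorbed for 1 h. Residual virus was then removed and cells were incubated with serial compound concentrations ([…], ... µM). Cytopathicity was scored once it reached completion in untreated virus-infected control cultures.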

[1] = test system: Mammalian orthoreovirus 3; assay: Antiviral activity against Reovirus 3 infected in african green monkey Vero cells assessed as inhibition of virus-induced cytopathic effect at <=100 uM; type: functional, organism-based
Sindbis virus = assay: Antiviral activity against Sindbis virus infected in african green monkey Vero cells assessed as inhibition of virus-induced cytopathic effect at <=100 uM; type: functional, organism-based; summary of the method: as §1
Punta Toro virus = assay: Antiviral activity against Punta Toro virus infected in african green monkey Vero cells assessed as inhibition of virus-induced cytopathic effect at <=100 uM; type: functional, organism-based; summary of the method: as §1
Human betaherpesvirus 5 [2] = assay: Antiviral activity against HCMV AD169 infected in HEL cells assessed as inhibition of virus-induced cytopathic effect at <=100 uM; type: functional, organism-based; summary of the method: as §1
Human betaherpesvirus 5 [3] = assay: Antiviral activity against HCMV Davis infected in HEL cells assessed as inhibition of virus-induced cytopathic effect at <=100 uM; type: functional, organism-based; summary of the method: as §1
Human alphaherpesvirus 3 [4] = assay: Antiviral activity against thymidine kinase expressing Varicella zoster virus Oka infected in human HEL cells assessed as inhibition of virus-induced cytopathic effect at <=100 uM; type: functional, organism-based; summary of the method: as §1
Human alphaherpesvirus 3 [5] = assay: Antiviral activity against thymidine kinase deficient Varicella zoster virus 07/1 infected in human HEL cells assessed as inhibition of virus-induced cytopathic effect at <=100 uM; type: functional, organism-based; summary of the method: as §1
[6] = test system: Human immunodeficiency virus 1; assay: Antiviral activity against HIV1 3B replication in human CEM cells assessed as virus-induced giant cell formation at <=100 uM after 4 days; type: functional, organism-based; settings: CCRF-CEM
Summary of the method: (§2)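 CEM cells (~3 × 10⁵ cells/cm³) were infected with 100 CCID₅₀/mL of HIV-1(III_B) or HIV-2(ROD) and seeded into wells containing compound dilutions. After 4 days at 37 °C, virus-induced giant cell formation was examined microscopically.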

[7] = test system: Human immunodeficiency virus 2; assay: Antiviral activity against HIV2 ROD replication in human CEM cells assessed as virus-induced giant cell formation at <=100 uM after 4 days; type: functional, organism-based; settings: CCRF-CEM; summary of the method: as §2
L1210 = assay: Cytostatic activity against mouse L1210 cells at <=500 uM after 2 days by Coulter counting analysis; type: ADME, cell-based; settings: l1210, 48 h
Summary of the method: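 Murine leukemia L1210 cells were seeded at 50000 cells per well with varying compound concentrations. Viable cell number was counted by Coulter counter after 2 days.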

[8] = Cytostatic activity against human Molt4/C8 cells at <=500 uM after 3 days by Coulter counting analysis; type: ADME, cell-based; settings: molt-4, 72 h
Summary of the method: (§3)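 Molt4/C8 or CEM lymphocytes were seeded at 75000 cells per well with varying compound concentrations. Viable cells were counted by Coulter counter after 3 days. CC₅₀ is the concentration inhibiting cell proliferation by 50%.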

CCRF-CEM = assay: Cytostatic activity against human CEM cells at <=500 uM after 3 days by Coulter counting analysis; type: cell-based; settings: 72 h; summary of the method: as §3
Human alphaherpesvirus 1 [9] = assay: Antiviral activity against HSV1 KOS infected in HEL cells assessed as virus-induced cytopathic effect at <=100 uM; type: functional, organism-based
Human alphaherpesvirus 1 [10] = assay: Antiviral activity against acyclovir-resistant […] kinase-deficient HSV1 KOS infected in HEL cells assessed as virus-induced cytopathic effect at <=100 uM; type: functional, organism-based
Human alphaherpesvirus 2 = assay: Antiviral activity against HSV2 strain G infected in HEL cells assessed as virus-induced cytopathic effect at <=100 uM; type: functional, organism-based
Vaccinia virus = assay: Antiviral activity against Vaccinia virus infected in HEL cells assessed as inhibition of virus-induced cytopathic effect at <=100 uM; type: functional, organism-based; settings: Orthopoxvirus vaccinia
[11] = test system: Vesicular stomatitis virus; assay: Antiviral activity against Vesicular stomatitis virus infected in HEL cells assessed as inhibition of virus-induced cytopathic effect at <=100 uM; type: functional, organism-based
[12] = test system: Vesicular stomatitis virus; assay: Antiviral activity against Vesicular stomatitis virus infected in human HeLa cells assessed as inhibition of virus-induced cytopathic effect at <=100 uM; type: functional, organism-based
Coxsackievirus B4 = assay: Antiviral activity against Coxsackievirus B4 infected in human HeLa cells assessed as inhibition of virus-induced cytopathic effect at <=100 uM; type: functional, organism-based; summary of the method: as §1
[13] = test system: Respiratory syncytial virus; assay: Antiviral activity against Respiratory syncytial virus infected in human HeLa cells assessed as inhibition of virus-induced cytopathic effect at <=100 uM; type: functional, organism-based; summary of the method: as §1
[14] = test system: Moloney murine sarcoma virus; assay: Antiviral activity against Moloney sarcoma virus replication infected in mouse […] cells assessed as virus-induced transformation of cells at <=100 uM measured on day 6 postinfection; type: functional, organism-based
Summary of the method: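 Murine C3H/3T3 embryo fibroblasts were grown to confluency and infected with Moloney murine sarcoma virus at 75 focus-forming units. Compound concentrations were then added, and virus-induced transformation was examined microscopically at day 6 postinfection.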

Row | SMILES | Activity (Human respirovirus 3) | Activity [1] | Activity (Sindbis virus) | Activity (Punta Toro virus) | Activity (Human betaherpesvirus 5 [2]) | Activity (Human betaherpesvirus 5 [3]) | Activity (Human alphaherpesvirus 3 [4]) | Activity (Human alphaherpesvirus 3 [5]) | Activity [6] | Activity [7] | Activity (L1210) | Activity [8] | Activity (CCRF-CEM) | Activity (Human alphaherpesvirus 1 [9]) | Activity (Human alphaherpesvirus 1 [10]) | Activity (Human alphaherpesvirus 2) | Activity (Vaccinia virus) | Activity [11] | Activity [12] | Activity (Coxsackievirus B4) | further results
1 | O=C1N([C@@H]2O[C@H](CO)[C@@H](O)[C@H]2O)C=CC(O)(c2ccccc2)C1(F)F (stereo partly drawn) | inactive | inactive | inactive | inactive | inactive | inactive | inactive | inactive | inactive | inactive | Not Active | Not Active | Not Active | inactive | inactive | inactive | inactive | inactive | inactive | inactive | Activity [13]: inactive; Activity [14]: inactive
2 | O=C1N([C@H]2C[C@H](O)[C@@H](CO)O2)C=CC(O)(c2ccccc2)C1(F)F (stereo partly drawn) | inactive | inactive | inactive | inactive | inactive | inactive | inactive | inactive | inactive | inactive | Not Active | Not Active | Not Active | inactive | inactive | inactive | inactive | inactive | inactive | inactive | Activity [13]: inactive; Activity [14]: inactive
3 | C#CC1(O)C=CN([C@@H]2O[C@H](CO)[C@@H](O)[C@H]2O)C(=O)C1(F)F (stereo partly drawn) | inactive | inactive | inactive | inactive | inactive | inactive | inactive | inactive | inactive | inactive | Not Active | Not Active | Not Active | inactive | inactive | inactive | inactive | inactive | inactive | inactive | Activity [13]: inactive; Activity [14]: inactive
4 | NC(=O)Cc1ccn([C@@H]2O[C@H](CO)[C@@H](O)[C@@H]2O)c(=O)c1F | inactive | inactive | inactive | inactive | inactive | inactive | inactive | inactive | inactive | inactive | Not Active | Not Active | Not Active | inactive | inactive | inactive | inactive | inactive | inactive | inactive | Activity [13]: inactive; Activity [14]: inactive
5 | O=c1c(F)c(O)ccn1[C@H]1C[C@H](O)[C@@H](CO)O1 | inactive | inactive | inactive | inactive | inactive | inactive | inactive | inactive | inactive | inactive | Not Active | Not Active | Not Active | inactive | inactive | inactive | inactive | inactive | inactive | inactive | Activity [13]: inactive; Activity [14]: inactive
6 | CC1(O)C=CN([C@H]2C[C@H](O)[C@@H](CO)O2)C(=O)C1(F)F (stereo partly drawn) | inactive | inactive | inactive | inactive | inactive | inactive | inactive | inactive | inactive | inactive | Not Active | Not Active | Not Active | inactive | inactive | inactive | inactive | inactive | inactive | inactive | Activity [13]: inactive; Activity [14]: inactive
7 | O=c1c(F)c(O)ccn1[C@@H]1O[C@H](CO)[C@@H](O)[C@@H]1O | inactive | inactive | inactive | inactive | inactive | inactive | inactive | inactive | inactive | inactive | Not Active | Not Active | Not Active | inactive | inactive | inactive | inactive | inactive | inactive | inactive | Activity [13]: inactive; Activity [14]: inactive
8 | NC(=O)Cc1ccn([C@@H]2O[C@H](CO)[C@@H](O)[C@H]2O)c(=O)c1F | inactive | inactive | inactive | inactive | inactive | inactive | inactive | inactive | inactive | inactive | Not Active | Not Active | Not Active | inactive | inactive | inactive | inactive | inactive | inactive | inactive | Activity [13]: inactive; Activity [14]: inactive
9 | CC1(O)C=CN([C@@H]2O[C@H](CO)[C@@H](O)[C@H]2O)C(=O)C1(F)F (stereo partly drawn) | inactive | inactive | inactive | inactive | inactive | inactive | inactive | inactive | inactive | inactive | Not Active | Not Active | Not Active | inactive | inactive | inactive | inactive | inactive | inactive | inactive | Activity [13]: inactive; Activity [14]: inactive
